How the values were obtained:
[1] = Lung tissue distribution study; type: in vivo, rat
Procedure, shortened: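 Male Sprague–Dawley rats (200 ± 20 g), fasted 12 h. Dose 10 mg/kg as Sal B, given either as dry powder or as iv solution. Powder was insufflated intratracheally under chloral hydrate anaesthesia (three 1.5 ml air pushes). Lungs were collected at 0.033–12 h (9 time points, n = 3 each) and homogenised 1:5 (g/ml) in iced saline. Homogenates were processed as for plasma and quantified by UPLC-MS/MS.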

[2] = cited from earlier work
[3] = Preliminary pharmacokinetic study in plasma; type: in vivo, rat
Procedure, shortened: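 Male Sprague–Dawley rats (200 ± 20 g, n = 6/group). Dose 10 mg/kg as Sal B, by intratracheal powder insufflation or iv solution. Suborbital blood was taken into heparin at 0.033–12 h, and plasma was spun 10 min at 4 °C. Ascorbic acid, internal standard and HCl were added, then ethyl acetate extraction. Dried extract was reconstituted in methanol-water 80:20 for UPLC-MS/MS; parameters came from concentration-time data.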

[4] = tested on: bleomycin-induced rat model of IPF; assay: Preliminary pharmacodynamics in bleomycin-induced rat model of IPF; type: in vivo; conditions: Day 29, vs bleo group; same dosing
Procedure, shortened: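 Male Sprague–Dawley rats under chloral hydrate anaesthesia received intratracheal bleomycin (5 mg/kg in 0.1 ml saline), then were held upright and rotated 5 min; controls got saline. From day 1, test powder was insufflated at 10 mg/kg as Sal B once daily for 28 d. Comparators: same dose iv, reference drug intragastric 31.5 mg/kg, or air. On day 29, right lung lavaged (3× cold saline); left lung stored −80 °C for Hyp.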

NIH-3T3 cells = assay: Scratch test, TGF-β1-induced cell migration; type: cell-based, mouse; conditions: TGF-β1 5 ng/ml, 48 h; vs TGF-β1 group
Procedure, shortened: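 NIH-3T3 fibroblasts were seeded in 12-well format, cultured 24 h, then scratched. After 24 h synchronisation, TGF-β1 (5 ng/ml) was added with test compound, SB431542 or a reference drug, and incubated 48 h. Wounds were photographed under an inverted microscope at 0, 24 and 48 h after drug addition.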

[5] = tested on: NIH-3T3 mouse embryonic fibroblasts; assay: MTT assay; type: cell-based; conditions: NIH3T3, 48 h
Procedure, shortened: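 NIH-3T3 cells were grown in high-glucose DMEM with 10% FBS and penicillin/streptomycin at 37 °C, 5% CO2, in 96-well format. Test compound was given at 25–200 µg/ml and a reference drug at 0.25–10 µM, for 48 h. MTT (5 mg/ml) was added for 4 h, dissolved in DMSO, and absorbance read at 490 nm.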

[6] = Sal B in rat lung tissue, 10 mg/kg as Sal B, iv solution or pulmonary DPI, n = 3
[7] = male, Sprague-Dawley, rat, lung tissue, iv, 10 mg/kg
[8] = Sal B in rat plasma, 10 mg/kg as Sal B, iv solution or pulmonary DPI, n = 6
[9] = male, Sprague-Dawley, rat, plasma, iv, 10 mg/kg

SMILES	Hyp content in lung tissue homogenate [4]	IFN-γ content in BALF [4]	IL-1β content in BALF [4]	IL-4 content in BALF [4]	IL-6 content in BALF [4]	IL-18 content in BALF [4]	MDA content in lung tissue homogenate [4]	SOD activity in lung tissue homogenate [4]	TGF-β1 protein content in BALF [4]	serum MPO content [4]	effect on TGF-β1-induced cell migration (NIH-3T3 cells)	also measured
O=C(/C=C/c1ccc(O)c2c1[C@H](C(=O)O[C@H](Cc1ccc(O)c(O)c1)C(=O)O)[C@@H](c1ccc(O)c(O)c1)O2)O[C@H](Cc1ccc(O)c(O)c1)C(=O)O [Sal B, Salvianolic acid B]	significantly lower	not significantly different	significantly decreased	not significantly different	significantly decreased	significantly decreased	significantly reduced	increased significantly	significantly decreased	significantly reduced		AUC0-∞ [1, 6]: 1898.5 ± 134.03 ng·h/g; Cmax [1, 6]: 13,150.38±619.02 ng/g; Lz [1, 6]: 0.77 ± 0.04 h⁻¹; Cmax [1, 7]: 13200 ng/g; MRT [1, 7]: 11.4 min; Tmax [1, 7]: 1.98 min; half-life [1, 7]: 54 ± 3 min; absolute bioavailability of Sal B in previous studies [2]: 19.15%±7.44%; Cl/F [3, 8]: 41.5 ± 7.83 mL/min/kg; Lz (elimination of phase slope) [3, 8]: 0.45 ± 0.07 h⁻¹; Vz/F [3, 8]: 5.62 ± 1.47 L/kg; AUC(0-inf) [3, 9]: 6550 ± 1490 ng·h/mL; Cmax [3, 9]: 16400 ng/mL; MRT [3, 9]: 49.8 ± 6 min; Tmax [3, 9]: 1.98 min; half-life [3, 9]: 93.6 ± 16.8 min
COC(=O)c1ccc2c(c1)NC(=O)/C2=C(\Nc1ccc(N(C)C(=O)CN2CCN(C)CC2)cc1)c1ccccc1 [nidanib, nintedanib, reference compound]	significantly lower	significantly increased(P < 0.01)	significantly decreased	significantly decreased	significantly decreased	significantly decreased	significantly reduced	increased significantly	significantly decreased	significantly reduced	significantly inhibited the migration of NIH-3T3 cells in a concentration dependent manner	concentration with no significant effect on cell viability [5]: < 1000 nM
NC(=O)c1ccc(-c2nc(-c3ccc4c(c3)OCO4)c(-c3ccccn3)[nH]2)cc1 [SB431542]											significantly inhibited	
